Measurements from article PMC2532710 (Nucleic Acids Research, 2008).

Experiments:
Complete fork = experiment: 2-AP titration Kd, complete fork; assay type: binding; conditions: Kd ratio, n = 1
Method in brief: (§1)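 Each substrate carried 2-AP at strand 4, position 2 and was used at 0.1 μM in 20 mM Tris-HCl pH 7.8, 25 mM NaCl, 1 mM EDTA, 1.6% DMSO at 24°C. Peptide dimer added in 2-fold steps from 0.003125 μM, 3 min each. Excitation 315 nm, emission 330–430 nm. Adenine background subtracted, 365–375 nm averaged. Fc fitted by least squares to pooled 2–3 dilution series. Value given as Kd relative to HJ Kd.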

Oligo = experiment: 2-AP titration Kd, oligo; assay type: binding; conditions: Kd ratio, n = 1
Method in brief: as §1

protein-free HJ DNA = experiment: peptide/RecG band shift assay on HJ; assay type: binding; conditions: read-out: dissociation constant (Kd) by band shift assay; peptide dimer, HJ
RecG/HJ complex = experiment: displacement of RecG from HJ DNA; assay type: binding, Escherichia coli; conditions: 0.1 μM (WRWYCR)2
Flayed fork = experiment: 2-AP titration Kd, flayed fork; assay type: binding; conditions: Kd ratio, n = 1
Method in brief: as §1

(WRWYCR)2 (disulfide)
Fold reduced versus HJ (Complete fork): 4.4 | Fold reduced versus HJ (Oligo): 51.1 | Kd (protein-free HJ DNA): 12.5 nM | disappearance of band with two RecG monomers per HJ (RecG/HJ complex): takes far longer to disappear | Fold reduced versus HJ (Flayed fork): 43.9
